TRPC4 act – activators of mouse TRPC4 channel, primary screen, Fluo4 calcium, HEK293 TRPC4beta/mu-opioid cells. 310,000 tested, 0.49% active. Short transient receptor potential channel 4 (Mus musculus), Q9QUQ5. Fluo4 calcium fluorescence; stronger effect = higher value. B-score at 10 µM;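 active = B-score above 5 SD of library B-scores, and initial fluorescence ratio not above library mean plus 5 SD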;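 also: positive B-score marks a calcium rise read as TRPC4 activation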
Target sequence (Q9QUQ5 whole entry, looked up): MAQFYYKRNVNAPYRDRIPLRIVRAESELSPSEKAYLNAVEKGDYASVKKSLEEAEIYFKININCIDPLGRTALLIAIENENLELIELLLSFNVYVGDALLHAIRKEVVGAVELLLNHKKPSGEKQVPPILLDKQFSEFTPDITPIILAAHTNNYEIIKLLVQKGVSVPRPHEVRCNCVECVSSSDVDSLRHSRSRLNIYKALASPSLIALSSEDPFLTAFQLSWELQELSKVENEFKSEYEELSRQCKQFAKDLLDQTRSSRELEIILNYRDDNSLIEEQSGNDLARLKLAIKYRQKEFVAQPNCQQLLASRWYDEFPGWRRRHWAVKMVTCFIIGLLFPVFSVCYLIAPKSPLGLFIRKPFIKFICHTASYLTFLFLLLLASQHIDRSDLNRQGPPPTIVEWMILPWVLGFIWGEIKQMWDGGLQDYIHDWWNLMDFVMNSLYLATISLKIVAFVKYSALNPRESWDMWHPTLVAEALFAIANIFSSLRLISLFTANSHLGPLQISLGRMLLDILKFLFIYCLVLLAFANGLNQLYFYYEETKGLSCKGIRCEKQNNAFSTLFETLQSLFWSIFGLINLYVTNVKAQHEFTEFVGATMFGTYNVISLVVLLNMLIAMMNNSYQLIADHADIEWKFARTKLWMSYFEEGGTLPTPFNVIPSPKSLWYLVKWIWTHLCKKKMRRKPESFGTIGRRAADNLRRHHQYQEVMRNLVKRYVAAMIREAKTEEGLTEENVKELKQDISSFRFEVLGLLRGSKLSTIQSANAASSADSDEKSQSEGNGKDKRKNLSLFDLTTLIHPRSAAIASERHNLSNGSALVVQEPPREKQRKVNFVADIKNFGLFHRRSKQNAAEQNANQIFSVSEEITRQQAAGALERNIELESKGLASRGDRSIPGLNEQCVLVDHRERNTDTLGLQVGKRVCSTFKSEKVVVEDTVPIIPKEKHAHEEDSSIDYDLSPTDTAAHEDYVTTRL
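System: HEK293 cells stably co-expressing mouse TRPC4beta and mu-opioid receptor; Schedule: Fluo4 dye loading 45 min at room temperature, 110 s recording; Detection: Fluo4 fluorescence, kinetic; Evaluation: B-scored integrated calcium fluorescence ratio; Controls: buffer (low) and maximal DAMGO (high).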
TRPC4 PAM – positive allosteric modulators of TRPC4, primary screen, cell-based, mouse TRPC4beta, HEK293 mu-opioid, Fluo-4 calcium; DAMGO EC20, Fluo-4 Ca2+ flux; stronger effect = higher value; B-score at 10 µM; 310,000 tested, 0.42% active;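 active = B-score of calcium response area above 5 SD of library B-scores, with initial fluorescence ratio within 5 SD of library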
TRPC6 act – mouse TRPC6 channel activators, primary screen, cell-based, HEK293, membrane potential dye | Short transient receptor potential channel 6 (Mus musculus), Q61143 | HEK293-TRPC6 membrane potential dye fluorescence; stronger effect = higher value | B-score at 10 µM | 310,000 tested, 0.13% active | AID 2550, 2010;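 active = B-score of the integrated fluorescence ratio above library mean plus 3 SD, and starting fluorescence ratio within library mean plus 5 SD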;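 also: higher score means more depolarization so channel activation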
TRPC6 inh – mouse TRPC6 channel inhibitors, primary screen, cell-based, HEK293, membrane potential dye | Short transient receptor potential channel 6 (Mus musculus), Q61143 | ACh-evoked depolarization; stronger effect = lower value | B-score at 10 µM | 310,000 tested, 1.1% active | AID 2553, 2010;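 active = B-score under library mean minus 3 SD, initial fluorescence not abnormally high, positive integrated signal ratio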;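 also: B-score derived from integrated fluorescence ratio over the kinetic read; more negative B-score means stronger inhibition of depolarization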
TRPC4 inh – inhibitors of mouse TRPC4 channel, primary screen, Fluo4 calcium, HEK293 TRPC4beta/mu-opioid cells | Short transient receptor potential channel 4 (Mus musculus), Q9QUQ5 | 300,000 tested, 0.39% active | DAMGO-evoked Fluo4 calcium flux; stronger effect = lower value | B-score at 10 µM;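 active = B-score over 3 SD under the library average, no early fluorescence shift, positive overall ratio signal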
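System: stable TRPC4beta/mu-opioid receptor HEK293 cells; Dosing: single-point compound dosing; Measured by: Fluo4 Ca2+ flux fluorescence; Read-out basis: per-well B score of integrated baseline-normalized Fluo4 ratio.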
A number is an active result. Shown are actives, neighbours in structure and some others; about 2.3% of the full set was active somewhere.

What do the screens show for `CCCC1Cc2nc(N3CCCCC3)c(C#N)cc2CO1` (centres undefined)?
TRPC4 act: inactive; TRPC4 PAM: 10; TRPC6 act: inactive; TRPC6 inh: inactive; TRPC4 inh: inactive

What do the screens show for `CC1(C)CC(=O)c2cc(C(=O)NCc3ccco3)c(=O)n(-c3ccc(Cl)cc3)c2C1`?
TRPC4 act: 121; TRPC4 PAM: inactive; TRPC6 act: inactive; TRPC6 inh: inactive; TRPC4 inh: inactive

Results for CC(C)c1ccc(C(C)NCCS(=O)(=O)c2ccc(Br)cc2)cc1 (centres undefined) ?
TRPC4 act: inactive; TRPC4 PAM: 19; TRPC6 act: inactive; TRPC6 inh: inactive; TRPC4 inh: inactive

Results for CSCCCNC(=O)c1ccc(OC2CCN(CCc3ccccc3)CC2)cc1 ?
TRPC4 act: 58; TRPC4 PAM: inactive; TRPC6 act: inactive; TRPC6 inh: inactive; TRPC4 inh: inactive

Results for COc1ccc(CN(CC(=O)NCC2CCCO2)C(=O)CCC(=O)Nc2nccs2)cc1 (centres undefined) ?
TRPC4 act: inactive; TRPC4 PAM: inactive; TRPC6 act: inactive; TRPC6 inh: inactive; TRPC4 inh: inactive

Results for Cc1ccc(C(=O)C(c2ccccc2)N2Cc3ccccc3C2=N)cc1 (centres undefined) ?
TRPC4 act: 210; TRPC4 PAM: inactive; TRPC6 act: inactive; TRPC6 inh: inactive; TRPC4 inh: inactive

What do the screens show for `COC(CSc1nc(N)c2c3c(sc2n1)CN(C)CC3)OC`?
TRPC4 act: inactive; TRPC4 PAM: inactive; TRPC6 act: inactive; TRPC6 inh: inactive; TRPC4 inh: inactive

How did COc1ccccc1NS(=O)(=O)c1cccc(C(=O)NC2CCN(Cc3ccccc3)CC2)c1 do in these assays?
TRPC4 act: 52; TRPC4 PAM: inactive; TRPC6 act: inactive; TRPC6 inh: inactive; TRPC4 inh: -8

Results for O=C(CSc1nc(=O)n(CCN2CCOCC2)c2c1CCC2)Nc1ccc(OC(F)(F)F)cc1 ?
TRPC4 act: inactive; TRPC4 PAM: inactive; TRPC6 act: inactive; TRPC6 inh: inactive; TRPC4 inh: -6

How did O=S(=O)(Nc1cc2nc3ccccc3nc2n1Cc1ccccc1)c1ccc(Cl)cc1 do in these assays?
TRPC4 act: inactive; TRPC4 PAM: inactive; TRPC6 act: 25.7; TRPC6 inh: inactive; TRPC4 inh: inactive

Results for CC1CCCN(CCCNS(=O)(=O)c2cc(Br)cc3c2N(C(=O)C2CC2)CC3)C1 (centres undefined) ?
TRPC4 act: 73; TRPC4 PAM: inactive; TRPC6 act: inactive; TRPC6 inh: inactive; TRPC4 inh: inactive

What do the screens show for `O=C(CNc1ccc(Br)cc1)c1ccc(O)cc1`?
TRPC4 act: inactive; TRPC4 PAM: inactive; TRPC6 act: inactive; TRPC6 inh: inactive; TRPC4 inh: -8

Results for O=C(N/N=C/c1ccsc1)c1ccc2ccccc2n1 ?
TRPC4 act: inactive; TRPC4 PAM: 17; TRPC6 act: inactive; TRPC6 inh: inactive; TRPC4 inh: inactive

Results for CN1CCCC(OC(=O)c2cccc(Br)c2)C1 (centres undefined) ?
TRPC4 act: 58; TRPC4 PAM: inactive; TRPC6 act: inactive; TRPC6 inh: inactive; TRPC4 inh: inactive

Results for N#Cc1cccc2c1-c1ccccc1/C2=N/NC(N)=O ?
TRPC4 act: inactive; TRPC4 PAM: inactive; TRPC6 act: inactive; TRPC6 inh: inactive; TRPC4 inh: -6

What do the screens show for `CCN1C(=O)CSC1=Nc1ccc(Cl)c(Cl)c1`?
TRPC4 act: inactive; TRPC4 PAM: inactive; TRPC6 act: inactive; TRPC6 inh: inactive; TRPC4 inh: -6

What do the screens show for `COc1cccc(C(=O)NC2CCCN(C3Cc4ccccc4C3)C2)c1OC` (centres undefined)?
TRPC4 act: 90; TRPC4 PAM: inactive; TRPC6 act: inactive; TRPC6 inh: inactive; TRPC4 inh: inactive

Results for CCn1c(SCC(=O)NC2CCCC2)nnc1-c1cccnc1 ?
TRPC4 act: inactive; TRPC4 PAM: inactive; TRPC6 act: inactive; TRPC6 inh: inactive; TRPC4 inh: inactive

What do the screens show for `O=C(C1CCCN(Cc2ccc(F)cc2)C1)N1CCCCC1` (centres undefined)?
TRPC4 act: inactive; TRPC4 PAM: inactive; TRPC6 act: inactive; TRPC6 inh: inactive; TRPC4 inh: inactive

How did Cc1sc2nc(CN3CCCC3)nc(NCc3ccncc3)c2c1C do in these assays?
TRPC4 act: inactive; TRPC4 PAM: inactive; TRPC6 act: inactive; TRPC6 inh: inactive; TRPC4 inh: inactive

Results for O=C1CC2(CCN(S(=O)(=O)c3ccccc3F)CC2)Oc2ccccc21 ?
TRPC4 act: inactive; TRPC4 PAM: 30; TRPC6 act: inactive; TRPC6 inh: inactive; TRPC4 inh: inactive

Results for CCOc1ncccc1C(=O)NCc1ccccc1 ?
TRPC4 act: inactive; TRPC4 PAM: inactive; TRPC6 act: inactive; TRPC6 inh: inactive; TRPC4 inh: inactive

Results for O=S(=O)(NCC1(N2CCOCC2)CCCCC1)c1ccc(Cl)cc1C(F)(F)F ?
TRPC4 act: 47; TRPC4 PAM: inactive; TRPC6 act: inactive; TRPC6 inh: inactive; TRPC4 inh: inactive

How did CCOc1cc(CNCC(C)C)cc(Cl)c1OCc1ccccc1 do in these assays?
TRPC4 act: inactive; TRPC4 PAM: inactive; TRPC6 act: inactive; TRPC6 inh: inactive; TRPC4 inh: inactive

What do the screens show for `COc1ccccc1CNS(=O)(=O)CCNC(=O)c1ccccc1`?
TRPC4 act: inactive; TRPC4 PAM: inactive; TRPC6 act: inactive; TRPC6 inh: inactive; TRPC4 inh: inactive

How did Cc1noc(C)c1COc1ccc(C(=O)OCC(=O)Nc2ccc(C(=O)N(C)C)cc2)cc1 do in these assays?
TRPC4 act: inactive; TRPC4 PAM: inactive; TRPC6 act: inactive; TRPC6 inh: inactive; TRPC4 inh: inactive

How did CCC1CCCCN1S(=O)(=O)c1ccc(C(=O)Nc2nnc(-c3ccccc3Cl)o2)cc1 (centres undefined) do in these assays?
TRPC4 act: 65; TRPC4 PAM: inactive; TRPC6 act: inactive; TRPC6 inh: inactive; TRPC4 inh: inactive

How did CN1C(=O)CSC1=NC12CC3CC(CC(C3)C1)C2 do in these assays?
TRPC4 act: inactive; TRPC4 PAM: inactive; TRPC6 act: inactive; TRPC6 inh: inactive; TRPC4 inh: -6

What do the screens show for `Clc1cccc(OCCCN2CCCC2)c1Cl`?
TRPC4 act: inactive; TRPC4 PAM: inactive; TRPC6 act: inactive; TRPC6 inh: inactive; TRPC4 inh: inactive

Results for COc1cccc(C(=O)NCCCN2CCN(CCCNC(=O)c3cccc(OC)c3)CC2)c1 ?
TRPC4 act: inactive; TRPC4 PAM: 12; TRPC6 act: inactive; TRPC6 inh: inactive; TRPC4 inh: inactive

Results for COc1ccc(C(=O)C(c2ccccc2)N2CCOCC2)cc1 (centres undefined) ?
TRPC4 act: inactive; TRPC4 PAM: inactive; TRPC6 act: inactive; TRPC6 inh: inactive; TRPC4 inh: inactive

Source: PubChem BioAssay
